Among the data in ChEMBL document CHEMBL1153859, “Analogs of JHU75528, a PET ligand for imaging of cerebral cannabinoid receptors (CB1): development of ligands with optimized lipophilicity and binding affinity” (Eur J Med Chem, 2009) are Ki, logD and Activity values, retold here.

The source made the active and inactive calls. The calls are words filed in the database; no cut-off is given here.

For data set [1], the target named is T1, Cannabinoid receptor 1 (Homo sapiens, UniProt P21554). Kind of data set: biochemical. It is filed as cell-based, HEK293.
A short description of data set [2]: Octanol-phosphate buffer partition coefficient, log D at pH 7.4 by shake-flask method. In kind it is physicochemical. In short, it runs like this:
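Octanol/phosphate buffer (pH 7.4) partition by conventional shake-flask; logD7.4 reported as mean ± S.D. of independent assays.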

Data set [3] relates to Mus musculus. Kind of data set: Binding affinity to CB1 receptor in CD1 mouse brainstem at 200 uCi, iv after 60 mins in presence of rimonabant. The following applies: tested as the 11C-labelled form. In kind it is functional, organism-based. The essentials: (§1)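 Controls got vehicle. 15 min later [11C] tracer (~7.4 MBq, ~200 μCi; ~300 GBq/μmol) was given i.v.; n=3 per group. Brains were harvested at 60 min and regions dissected on ice, then γ-counted against injectate standards as %ID/g tissue. Single-factor ANOVA, p ≤ 0.05.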

Data set [4] deals with Mus musculus. Kind of data set: Binding affinity to CB1 receptor in CD1 mouse hippocampus at 200 uCi, iv after 60 mins in presence of rimonabant. It is filed as functional, organism-based. The following applies: tested as the 11C-labelled form. In short, it runs like this:
as §1

Data set [5] has as its target Cannabinoid receptor 1 (Mus musculus) (UniProt P47746). Kind of data set: Antagonist activity at CB1 receptor in C57/BL6 mouse striatum assessed as blockade of WIN-55212-2 induced inhibition of glutamate release at 3 uM by electrophysiology. It is filed as functional, tissue-based.
Data set [6] relates to Cannabinoid receptor 1 (Macaca mulatta). Kind of data set: Binding affinity to Rhesus monkey CB1 receptor assessed as binding potential. The following applies: tested as the 11C-labelled form.
In data set [7] the target is T1, Cannabinoid receptor 1. Kind of data set: Binding affinity to human CB1 receptor assessed as binding potential.

T1 sequence (P21554 whole entry): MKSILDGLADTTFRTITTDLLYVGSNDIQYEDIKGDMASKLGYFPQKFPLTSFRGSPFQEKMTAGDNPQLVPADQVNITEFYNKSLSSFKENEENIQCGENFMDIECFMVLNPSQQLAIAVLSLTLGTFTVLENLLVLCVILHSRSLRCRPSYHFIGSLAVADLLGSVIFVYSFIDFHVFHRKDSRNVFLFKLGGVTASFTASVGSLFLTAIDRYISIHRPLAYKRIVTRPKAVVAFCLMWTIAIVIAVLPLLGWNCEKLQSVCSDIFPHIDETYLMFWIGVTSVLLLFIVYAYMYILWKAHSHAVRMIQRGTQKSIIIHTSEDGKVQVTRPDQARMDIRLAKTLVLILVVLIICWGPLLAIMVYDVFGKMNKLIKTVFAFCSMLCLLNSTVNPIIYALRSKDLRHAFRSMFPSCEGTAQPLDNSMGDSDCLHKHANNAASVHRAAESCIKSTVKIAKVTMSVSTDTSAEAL
Cannabinoid receptor 1 (Mus musculus), sequence (P47746 whole entry): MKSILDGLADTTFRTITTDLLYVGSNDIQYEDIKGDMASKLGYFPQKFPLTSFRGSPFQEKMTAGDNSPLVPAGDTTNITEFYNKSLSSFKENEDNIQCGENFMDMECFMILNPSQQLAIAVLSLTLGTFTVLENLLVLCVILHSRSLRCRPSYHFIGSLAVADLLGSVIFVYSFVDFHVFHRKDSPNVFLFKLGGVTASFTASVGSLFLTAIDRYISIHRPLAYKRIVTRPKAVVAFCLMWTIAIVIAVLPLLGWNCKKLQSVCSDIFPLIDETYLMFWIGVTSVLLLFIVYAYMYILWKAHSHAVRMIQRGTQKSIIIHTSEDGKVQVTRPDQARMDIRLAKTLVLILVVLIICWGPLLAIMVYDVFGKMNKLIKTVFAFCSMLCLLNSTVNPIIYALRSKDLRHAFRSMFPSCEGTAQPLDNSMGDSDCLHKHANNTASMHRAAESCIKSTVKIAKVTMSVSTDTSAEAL

By Ki is commonly meant a dissociation constant, usually derived from enzyme kinetics or from competition with a known ligand. For orientation: logD means lipophilicity at a set pH, counting ionised and neutral species. In turn, `COc1ccc(-c2c(C#N)c(C(=O)NN3CCCCC3)nn2-c2ccccc2Br)cc1` had a Ki in data set [1] of 4.7 nM. Moreover, the logD in data set [2] was determined as 3.4.
Molecule `COc1ccc(-c2c(C(N)=O)c(C(=O)NN3CCCCC3)nn2-c2ccccc2Br)cc1` showed a Ki in data set [1] above 10000 nM. The logD in data set [2] came to 2.5.
Take `COc1ccc(-c2c(C#N)c(C(=O)NN3CCCC3)nn2-c2ccc(Cl)cc2Cl)cc1`: the Ki in data set [1] is 2 nM. The outcome in data set [3] was Active. For the same molecule, in data set [4], the outcome was inactive.
The molecule `COc1ccc(-c2c(C#N)c(C(=O)NN3CCCCC3)nn2-c2ccc(F)cc2Br)cc1` gave a Ki in data set [1] of 32 nM. Besides, the logD in data set [2] came out at 2.9.
As to `COc1ccc(-c2c(C#N)c(C(=O)NN3CCCCC3)nn2-c2ccc(Cl)cc2Cl)cc1` [JHU-75528], in data set [1], the affinity, expressed as Ki, was 11 nM. Further, the outcome in data set [5] was Active. Further, the Activity in data set [6] turned out to be 0.6.
As to `CCCCCCC(C)(C)c1cc(O)c2c(c1)OC(C)(C)[C@@H]1CC=C(CO)C[C@@H]21`, the Ki in data set [1] came to 1.5 nM.
In data set [1], `N#Cc1c(C(=O)NN2CCCCC2)nn(-c2ccc(Cl)cc2Cl)c1-c1ccc(Cl)cc1` yielded a Ki of 24 nM. For the same molecule, the logD in data set [2] came out at 3.5.
In turn, `N#Cc1c(C(=O)NN2CCCCC2)nn(-c2ccc(Cl)cc2Cl)c1-c1ccc(OCF)cc1` came in with a Ki in data set [1] of 10.3 nM. Besides, in data set [2], the logD was 2.9.
The molecule `N#Cc1c(C(=O)NN2CCOCC2)nn(-c2ccc(Cl)cc2Cl)c1-c1ccc(I)cc1` returned an inhibitory constant (Ki) in data set [1] of 131 nM. Also, the logD in data set [2] was 3.2.
`N#Cc1c(C(=O)NN2CCOCC2)nn(-c2ccc(Cl)cc2Cl)c1-c1ccc(Br)cc1` returned a Ki in data set [1] above 1000 nM. Moreover, in data set [2], the pH-dependent lipophilicity (logD) was 3.1.
The like results for `COc1ccc(-c2c(C#N)c(C(=O)NN3CCCCC3)nn2-c2ccc(F)cc2Cl)cc1` were, in that order, 13 nM and 2.8.
`N#Cc1c(C(=O)NN2CCCCC2)nn(-c2ccc(Cl)cc2Cl)c1-c1ccc(I)cc1` came in with a Ki in data set [1] of 33 nM. In addition, the logD in data set [2] came to 3.9.
On to `Cc1c(C(=O)NN2CCOCC2)nn(-c2ccc(Cl)cc2Cl)c1-c1ccc(I)cc1`, for which the Activity was 0.21 in data set [7] (tested as the 123I-labelled form) and 0.37 in data set [7] (tested as the 124I-labelled form).
In turn, `N#Cc1c(C(=O)NN2CCCCC2)nn(-c2ccc(Cl)cc2Cl)c1-c1ccc(Br)cc1` displayed a Ki in data set [1] of 14 nM. This molecule also returned a logD in data set [2] of 3.7.
